High-throughput results (PubChem BioAssay)
INS-1E ATP HTS – protection of INS-1E cells from cytokine death, primary screen, ATP luminescence, single point | 20,000 compounds, 0.1% hits | INS-1E cytokine-induced death, 48 h; normalised: neutral wells 0, positive control 100 | protection from cytokine-induced ATP loss, % at 10 µM;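 active = mean replicate protection from cytokine-induced ATP loss at least 50% and at least 75% of replicates each reaching 50%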
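Assay system – rat INS-1E insulinoma cell line · Quantity – 8000 cells per well · Buffer or medium – RPMI without phenol red, 5% FBS · Schedule – 48 h co-treatment, 10 min post-lysis read · Technique – luminescent ATP assay (CellTiter-Glo)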
T cruzi intra – inhibitors of intracellular Trypanosoma cruzi, primary screen, cell-based, plate reader, single point, set 2. activity score (inhibition), % at 5.01 µM. intracellular Trypanosoma cruzi in host cells. 22,000 compounds, 4.9% hits; in the data active = activity score above about 55%;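 also: parasites and compound incubated about four days before reading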
A1 apoptosis 2 – A1 inhibitors via caspase activation, primary screen, cell-based, luminescence, HTS, two replicates; MEF A1-2A-BIM cells, caspase-Glo luminescence, 3 h; percent of clofoctol response, DMSO zero; caspase activation, % (concentration not given with the values); 24,000 tested, under 10 active; AID 2465, 2010; in the data active = caspase activation above about 5.9%
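Evaluation: Caspase-3/7 activity from luminescence increase | Assay system: A1-2A-BIM mouse embryonic fibroblasts | Quantity: 2500 MEF cells/well | Medium: RPMI-1640 plus 10% FBS | Detection: Caspase-Glo 3/7 luminescence, 1 h at room temperature | Dosing: 50 nL compound per well, pinned | Timing: Cells settled overnight, compound exposure 3 h at 37 °C, 5% CO2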
Each line names hits and unclear results; the compound was inactive in the other large screens. The entries come from a sample that favours hits as a whole.

C[C@H](CO)N1C[C@H](C)[C@H](CN(C)CC2CC2)Oc2c(NC(=O)CCCCCC(=O)Nc3ccccc3N)cccc2C1=O	none
C[C@@H]1CN([C@H](C)CO)C(=O)Cc2cc(NS(=O)(=O)c3ccc(Cl)cc3)ccc2O[C@H]1CN(C)CC1CCCCC1	T cruzi intra 65.5
C[C@H](CO)N1C[C@H](C)[C@H](CN(C)Cc2ccc(C(=O)Nc3ccccc3N)cc2)Oc2c(NC(=O)Nc3ccc(C(F)(F)F)cc3)cccc2C1=O	T cruzi intra 60.8 (no result: A1 apoptosis 2)
O=C(NO)c1cccc(C(=O)N/N=C/c2cc3c(cc2Br)OCO3)c1	none (no result: A1 apoptosis 2)
COc1ccc(O)c(/C=N/NC(=O)CCCCCC(=O)Nc2ccccc2O)c1	none (no result: A1 apoptosis 2)
C[C@H](CO)N1C[C@H](C)[C@H](CN(C)Cc2ccc(C(F)(F)F)cc2)Oc2ccc(NS(=O)(=O)c3ccccc3)cc2C1=O	T cruzi intra 66 (no result: A1 apoptosis 2)
O=C(N/N=C/c1ccc(F)c(Oc2ccccc2)c1)c1ccccc1O	none
COc1ccc(S(=O)(=O)N(C)C[C@@H]2Oc3c(NC(=O)Nc4cccc5ccccc45)cccc3C(=O)N([C@@H](C)CO)C[C@H]2C)cc1	INS-1E ATP HTS 81
C[C@@H]1CN([C@@H](C)CO)C(=O)c2cccc(NC(=O)CCCCCC(=O)Nc3ccccc3N)c2O[C@@H]1CN(C)S(=O)(=O)c1ccc(Cl)cc1	T cruzi intra 56
CCOc1cccc(/C=N/NC(=O)c2cccc(C(=O)NO)c2)c1OCC	none
O=C(CCCCCC(=O)N/N=C/c1ccncc1Br)NO	none (no result: INS-1E ATP HTS, T cruzi intra)
C[C@@H]1CN([C@@H](C)CO)C(=O)c2cc(NS(=O)(=O)c3ccc(Cl)cc3)ccc2O[C@@H]1CN(C)Cc1ccc(C(F)(F)F)cc1	T cruzi intra 84
C[C@H]1CN([C@@H](C)CO)C(=O)c2cc(NC(=O)Nc3ccc(F)cc3)ccc2O[C@H]1CN(C)Cc1ccc(-c2ccccc2)cc1	T cruzi intra 65 (no result: A1 apoptosis 2)
C[C@@H]1CN([C@H](C)CO)C(=O)c2cc(NS(=O)(=O)c3ccc(Cl)cc3)ccc2O[C@@H](C)CCCCO[C@H]1CN(C)C(=O)Nc1ccc(C(F)(F)F)cc1	none (no result: INS-1E ATP HTS, T cruzi intra)
COc1ccc(CN(C)C[C@H]2Oc3ccc(NC(=O)Nc4ccc(OC)cc4)cc3CC(=O)N([C@H](C)CO)C[C@@H]2C)cc1	none (no result: INS-1E ATP HTS, T cruzi intra)
Cc1nnc(Sc2ccc(/C=N/NC(=O)c3cccc(C(=O)NO)c3)o2)n1C	none (no result: A1 apoptosis 2)
COc1ccc(C#Cc2ccc3c(c2)[C@]2(C(=O)N3)[C@H](c3ccc(O)cc3)N3[C@H](c4ccccc4)[C@H](c4ccccc4)OC(=O)[C@H]3[C@@H]2C(=O)N2CCN(c3ncccn3)CC2)cc1	none (no result: INS-1E ATP HTS, T cruzi intra)
COc1ccc(NC(=O)Nc2ccc3c(c2)CC(=O)N([C@H](C)CO)C[C@H](C)[C@@H](CN(C)Cc2ccc(-c4ccccc4)cc2)O3)cc1	none (no result: INS-1E ATP HTS, T cruzi intra)
C[C@H](CO)N1C[C@H](C)[C@H](CN(C)Cc2ccc(-c3ccccc3)cc2)Oc2ccc(NC(=O)Nc3ccc4c(c3)OCO4)cc2C1=O	none (no result: INS-1E ATP HTS)
COc1ccc(/C=N/NC(=O)CCCCCC(=O)NO)cc1O	none (no result: INS-1E ATP HTS, T cruzi intra)
C[C@@H]1CN([C@@H](C)CO)C(=O)c2cccc(NS(=O)(=O)c3cccs3)c2O[C@@H]1CN(C)C(=O)Nc1ccc(F)cc1	none (no result: A1 apoptosis 2)
C[C@@H]1CN([C@H](C)CO)C(=O)c2cc(NC(=O)NC3CCCCC3)ccc2O[C@@H](C)CCCCO[C@H]1CN(C)S(=O)(=O)c1ccccc1	none (no result: INS-1E ATP HTS, T cruzi intra)
COC(=O)CCCCCCC(=O)N/N=C/c1cc(F)ccc1O	none
COc1ccc(S(=O)(=O)Nc2ccc3c(c2)CC(=O)N([C@@H](C)CO)C[C@@H](C)[C@@H](CN(C)S(=O)(=O)c2ccc(Cl)cc2)O3)cc1	T cruzi intra 60 (no result: A1 apoptosis 2)
CC(C)=CCC[C@@H](C)C/C=N/NC(=O)CCCCCC(=O)O	none
COc1ccc(S(=O)(=O)N(C)C[C@@H]2Oc3c(NC(=O)Nc4ccc(C(F)(F)F)cc4)cccc3C(=O)N([C@@H](C)CO)C[C@@H]2C)cc1	T cruzi intra 61
O=C(O)CCCCCCC(=O)N/N=C/c1cccc(Br)c1	none
C[C@H](CO)N1C[C@H](C)[C@H](CN(C)Cc2ccc(-c3ccccc3)cc2)Oc2ccc(NC(=O)Nc3ccc(C(F)(F)F)cc3)cc2CC1=O	T cruzi intra 64.9 (no result: A1 apoptosis 2)
